Test results: ChEMBL document CHEMBL4513216, “Probing the Open Global Health Chemical Diversity Library for Multistage-Active Starting Points for Next-Generation Antimalarials” (ACS Infect Dis, 2020)

Assay: Toxicity liver stage against HepG2, at 10uM
Format: cell-based
Parameters: test concentration 10 uM, cell line HepG2-A16-CD81EGFP
Details: human, HepG2-A16-CD81EGFP cells; read-out: INHIBITION
How it was run: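 Uninfected HepG2-A16-CD81EGFP cells, 3 × 10^3 per well, 1536-well, plated on prespotted compound at 10 μM final, parasite-free screening media added to match infected plates; puromycin 10 μM positive, DMSO 0.5% negative; run in parallel with 48 h PbLuc assay at 37 °C, 5% CO2; viability by CellTiter-Glo luminescence, normalized to controls.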

Point of comparison: `CC1(c2nccs2)CCN(C(=O)CCN2CCOCC2)CC1`, cytotoxicity at 10 µM 2.97%. Against it:
- CC(O)CN1CCN(C(=O)c2cccc(CC#N)c2)CC1 (centres undefined) — lower, -3.74%
- COc1ccc(F)c(CN2CCCC3(CCN(C4CCOCC4)C3)C2)c1 (centres undefined) — lower, -1.48%
- COCCN1CCC2(COCCN(C(=O)Cc3cccs3)C2)C1 (centres undefined) — higher, 4.29%
- Cc1ccc(Cl)cc1-n1nnnc1C1(N2CCCC2)CCCC1 — lower, 1.18%
- Cn1c(Cn2ccnc2)nnc1C1CCN(C(=O)c2ccncc2)CC1 — lower, -106%
- O=C(NCC1(c2cccc(F)c2)CC1)N1CCC2(CCOC2)C1 (centres undefined) — lower, 2.82%
- CCC(NC(=O)C1CC1)c1ccccc1OCC(=O)N1CCCC1 (centres undefined) — lower, -9.16%
- Cc1cnn(Cc2cc(F)ccc2F)c1NC(=O)C1CCOCC1 — lower, -0.303%
- Cc1cc2n(n1)CC(CNCc1ccc(OCC3CC3)nc1)CN2 (centres undefined) — lower, -8.42%
- CC(C)=CCN1C[C@@H](C(=O)O)C[C@H](C(=O)Nc2ccc(C)nc2)C1 — higher, 5.67%
- Cc1nn(C)c(C)c1-c1cc(-c2cc(CC(=O)O)cs2)nc(N)c1C#N — lower, 0.701%
- CSC(C)C(=O)Nc1ccnn1-c1ccccc1C (centres undefined) — lower, -12.5%
- CCNC(=O)CNC(=O)c1ccn(S(=O)(=O)c2ccc(C)cc2)c1 — lower, -5.73%
- CN(Cc1noc(C(C)(C)C)n1)Cc1ccccc1N1CCCCC1 — lower, -4.73%
- c1ccc(Oc2ncccc2CNCc2ccccn2)cc1 — lower, -8.04%
- CCOC(=O)c1nnc2ccccc2c1N1CCN(CC)CC1 — lower, -2.27%
- Cc1nsc(N2CCN(Cc3cccc(F)c3)CC2)n1 — lower, 2.74%
- N#Cc1c(F)cccc1NCCCOCC1CCOC1 (centres undefined) — lower, -2.64%
- COc1cccc(S(=O)(=O)N2C[C@H](OC)[C@]3(CCCO3)C2)c1 — lower, -25.7%
- O=C(NCc1ccc2nonc2c1)C1CCN(C(=O)C2CCC2)CC1 — lower, -8.61%
- O=C(COC1CCCC1)NCc1ccc(O)c(F)c1 — lower, -2.43%
- O=C(c1cc(C2CC2)[nH]n1)N1CCN(Cc2ccccc2)CC1 — lower, -5.94%
- CC[C@H](C)[C@H](NC(=O)c1ccccc1-n1cnnn1)C(=O)OC — higher, 5.16%
- O=C(C1CCOCC1)N1CC[C@@H](O)[C@@H]1Cc1ccncc1 — lower, -2.36%
- Cc1nccn1-c1ccc(NC(=O)C2CCCN2Cc2ccoc2)cc1 (centres undefined) — lower, 0.184%
- CCNC(=O)NCc1ccnc(N(C)C)n1 — lower, -0.786%
- CO[C@@H]1CC[C@H]2[C@H]1OCCN2C(=O)c1ccc(C)nc1 — lower, -143%
- CN(Cc1cc(-c2cccnc2)no1)C(=O)C1CCCN1S(C)(=O)=O (centres undefined) — lower, -2.54%
- CC(CN1CCOCC1)NC(=O)c1cc(Cl)c2c(c1)OCO2 (centres undefined) — lower, -2.35%
- CC1CN(C(=O)CN(Cc2ccccc2)C2CC2)CCO1 (centres undefined) — lower, -16.1%
- COCCn1cncc1CN1CCCC(C(=O)Cc2ccccc2)C1 (centres undefined) — lower, -6.55%
- CSc1nnc(C2CCN(C(=O)N3CCOCC3)CC2)n1C(C)C — higher, 3.8%
- Cc1nc(CN2CCN(C(=O)c3ccnc(N(C)C)c3)CC2)cs1 — lower, 1.42%
- Cc1ccc(C(=O)N2C[C@H](NS(C)(=O)=O)[C@@H](C(C)C)C2)cc1F — lower, -2.36%
- CCC(=O)NCC(=O)NC(C)c1ccc(OCCC(C)C)cc1 (centres undefined) — higher, 7.89%
- O=C1CCC(C(=O)NCCOc2cccc(Cl)c2Cl)CN1 (centres undefined) — higher, 4.48%
- CS(=O)(=O)NCCN1CCOC2(CCc3ccccc32)C1 (centres undefined) — lower, -9.63%
- Cc1cnn(C2CN(Cc3nc(-c4ccsc4)no3)C2)c1 — lower, -3.88%
- CCc1ccc(CN2C[C@@H](C(=O)O)[C@H](c3ccccc3OC)C2)o1 — lower, -13.9%
- Cc1cc(CN(C)CCC(O)c2ccccc2)no1 (centres undefined) — lower, 0.238%
- Cc1noc2ncc(C(=O)NCC3CCCOC3)cc12 (centres undefined) — lower, -8.42%
- O=C(Nc1cc(C(F)(F)F)c[nH]c1=O)C1CCNCC1 — higher, 6.01%
- CCN(Cc1c(C)nn(CC)c1C)S(=O)(=O)c1cnn(C)c1C — higher, 9.65%
- CCOC(=O)C1CCN(Cc2csc(C(C)(C)C)n2)CC1 — lower, -4.46%
- O=C(c1ccccn1)N1C[C@H]2CC[C@@H](C1)N(C(=O)CCC1CCCC1)C2 — higher, 3.07%
- COC(=O)C1CCCCN1C(=O)c1ccc(N(C)C)cc1F (centres undefined) — higher, 5.97%
- Cc1ccsc1C(=O)N1CCc2ncnc(NC(C)C)c2CC1 — lower, -79.3%
- CC(C)NC(=O)N1CCN(S(=O)(=O)C2CC2)CC2(CNC(=O)C2)C1 (centres undefined) — lower, 1%
- O=C(Cn1cc(Cl)cn1)Nc1ccc2c(c1)OCO2 — higher, 4.57%
- Cc1cc(C)c2cc(CNCCCN3CCOCC3)c(=O)[nH]c2c1 — lower, -23.8%
- CN1CC2(CCCN(Cc3ccccc3OCC(=O)O)C2)OC1=O (centres undefined) — lower, -6.64%
- COc1ccc(CN2CC[C@H](NC(C)=O)[C@@H](O)CC2)c(OC)c1 — lower, -7.49%
- CCN(CC)[C@@H]1CN(Cc2cnn(C)c2)[C@@H]2COC[C@H]12 — higher, 8.61%
- CCOc1ccccc1C(CC(=O)Nc1ccccn1)NC(C)=O (centres undefined) — lower, -3.95%
- CN1CCCc2ccc(S(=O)(=O)NC(=O)C3CC=CC3)cc21 — lower, 2.84%
- COc1ccc(NC(=O)c2nc(C)sc2C(C)C)cn1 — lower, 0.847%
- CCOCc1ncn2c1CN(C(=O)Nc1cccc(C)c1)CC2 — lower, -8.92%
- O=C(CCn1ccnc1)N1CC[C@H](Oc2ccc(F)cc2)[C@@H](O)CC1 — lower, -3.06%
- CCC1=N[C@@]2(CC[C@@H]3CN(C(=O)Nc4ccccc4)C[C@@H]32)C(=O)N1CC — lower, 2.93%
- CC(C)c1ncc(CN2CCC(c3n[nH]cc3C(=O)N(C)C)C2)cn1 (centres undefined) — lower, 2.27%
- Cc1cc(CS(=O)(=O)NC2CCCc3ccccc32)on1 (centres undefined) — lower, -1.57%
- CC(C)c1nnc(C2CCN(CC(=O)Nc3cccnc3)CC2)o1 — lower, -5.92%
- c1cc(CN2CCO[C@@H]3CNC[C@@H]32)co1 — higher, 6.71%
- CSCc1noc(C2CCC(=O)N(CCc3ccccc3)C2)n1 (centres undefined) — lower, -6.72%
- CC(c1ccc(-n2cncn2)cc1)N(C)Cc1ccccn1 (centres undefined) — higher, 8.86%
- O=C(NC[C@H]1OC[C@@H]2CCN(Cc3ccco3)C[C@@H]21)c1ccnnc1 — lower, -143%
- O=C(c1coc(COc2ccccc2F)n1)N1CCCO1 — higher, 6.29%
- NC(=O)c1ccc(N2CCCCC2)c(NC(=O)c2cncc(Br)c2)c1 — lower, -9.41%
- CCc1nc(C)c(C(C)N(C)CCOC)s1 (centres undefined) — lower, -6.35%
- Cc1ccc(Cl)c(C(C(=O)O)N(C)Cc2cnn(C)c2)c1 (centres undefined) — lower, -11%
- CN(C)C(=O)C1CCN(C2CCN(CC3CC3)CC2)CC1 — higher, 4.55%
- O=C(NC[C@H]1OC[C@@H](NCc2ccccc2)[C@@H]1O)Nc1ccc(F)cc1 — lower, -10.8%
- Cc1ccc(C(=O)N2CCN(Cc3cccs3)CC2)c(=O)[nH]1 — lower, -8.39%
- CN(Cc1cncnc1)[C@H]1CN(C(=O)c2ccco2)[C@@H]2CCCO[C@@H]21 — lower, -101%
- Cc1ccc(CN2CCC(O)(Cn3ccc4ncccc43)CC2)o1 — lower, -31.2%
- CCOc1cccc(C2CC(=O)NCc3nc(N(C)C)sc32)c1 (centres undefined) — lower, -10.9%
- Cc1cc(N2CCC(NC(C)Cc3ccsc3)CC2)nc(N)n1 (centres undefined) — lower, 2.22%
- CCC[C@@H]1CN(S(=O)(=O)c2ccc(OC)c(OC)c2)C[C@H]1NC(C)=O — higher, 3.06%
- CC(C)Cc1cc(C(=O)NC(C)(CO)CO)n(C)n1 — higher, 6.57%
- CN(C)CCCNC(=O)c1ccnc(OCc2ccccc2)c1 — lower, -11.5%
- COC(=O)C(c1ccccc1)N(C)C(=O)c1ccnc(C)n1 (centres undefined) — lower, 1.4%
- Cn1ccnc1CN1CCN(c2ncnc3ccsc23)CC1 — lower, -7.95%
- COc1ccc(CN2C[C@H]3CN(C(=O)c4ccno4)CCN3C2=O)cc1 — lower, -4.23%
- N[C@@H]1CC[C@@H](NC(=O)c2ccccc2OC(F)(F)C(F)F)C1 — lower, -4.85%
- CCc1ccc(S(=O)(=O)N2CC[C@@](O)(CCOC)[C@H](C)C2)cc1 — higher, 6.8%
- CC(C)n1nc(Cn2cccc2)c2c1CN(C1CCOCC1)C2 — higher, 7.55%
- CC(CN1CCCC1=O)NC(=O)c1cc(Cl)c2c(c1)OCO2 (centres undefined) — lower, -10.4%
- CC(C)CCN1C2(CCN(C(=O)N(C)C)C2)c2ccccc2S1(=O)=O (centres undefined) — lower, 2.11%
- O=C(NC[C@]12COC[C@H]1CN(Cc1nccs1)C2)c1ccsc1 — higher, 4.09%
- COc1ccc(C(O)CN2CC(n3nc(C)cc3C)C2)cc1 (centres undefined) — lower, -15.3%
- COc1cnc(N2C[C@@H](CN3CCOCC3)C[C@H](CO)C2)nc1 — lower, -6.16%
- CN(C)C(=O)c1cccnc1-c1ccc2c(c1)OCO2 — lower, 1.58%
- COc1ccc(NC(=O)NCC(O)c2ccccc2F)c(OC)c1 (centres undefined) — higher, 3.22%
- CCn1ccc(-c2cc(C(=O)O)n3nc(C)c(Cl)c3n2)n1 — lower, -3.48%
- Cc1nn(C2CCCCC2)c2nc(C(C)(C)CN3CCOCC3)[nH]c12 — lower, -3.64%
- CN1CCC(Cc2cnc(CNC(=O)Cc3cccc(F)c3)cn2)CC1 — lower, -2.67%
- CC(C)N(C)CCNC(=O)NCc1ccccc1-n1cccn1 — lower, -7.57%
- Cc1cnc(NC(=O)c2csc(NC3CCCC3)n2)s1 — higher, 45.8%
- COc1cc(C)c2c(c1C)C[C@H]([C@H](C)C(=O)O)CC2 — lower, -0.95%
- Cc1cc(CC2COc3ccccc3C2)cnc1N (centres undefined) — lower, 0.873%
- COc1ccccc1N1CCC(CNS(=O)(=O)c2c(C)nn(C)c2C)C1 (centres undefined) — lower, -21.8%
- Cc1cc(C(=O)NC(COCC(C)C)c2ccco2)no1 (centres undefined) — lower, -8.71%
- O=C(NCCc1nncn1C1CC1)c1cc2ccccn2c1 — lower, -1.87%
- O=C(O)C1(Cc2ccccc2Cl)CCN(c2ncnc3[nH]ccc23)CC1 — higher, 11%
- CC(=O)N1CCCC(C(=O)NCCc2ccc(F)c(Br)c2)C1 (centres undefined) — higher, 4.64%
- Cn1cnnc1C1CCCN(C(=O)c2ccc3c(c2)OCCO3)C1 (centres undefined) — lower, -11%
- Cc1ccc(C(NC(=O)C2CCC(O)CC2)c2cccnc2)cc1C (centres undefined) — higher, 24.2%
- CS(=O)(=O)c1cccc(S(=O)(=O)NC(=O)CC2CCCCC2)c1 — lower, -3.17%
